Columns and labels:
[1] = system: Avian myeloblastosis virus reverse transcriptase (Avian myeloblastosis virus); test: Percent inhibition against AMV reverse transcriptase when (dT)n-(rA)12-18 sequence was used as template at 50 uM concentration
[2] = system: Human alphaherpesvirus 1; test: (§1) Percent inhibition of cellular growth against HSV-1 cells at 200 uM concentration; format: functional; details: Human alphaherpesvirus 1, HSV-1
Method in brief: (§2)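 Toxicity taken as the reduction in Vero cell proliferation over 48 h.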

[3] = system: Nucleic Acid; test: Percent inhibition against DNA polymerase alpha when (dT)n-(rA)12-18 sequence was used as template at 50 uM concentration; format: nucleic-acid assay
Method in brief: (§3)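 Cellular DNA polymerase α (2.5 units/mL) was run in Tris-HCl pH 8.0 buffer with MgCl2, DTT and BSA at 37 °C. Values are duplicate means, and inhibition under 5% was taken as not significant.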

[4] = system: Human alphaherpesvirus 1; test: Inhibitory effect against HSV-1 plaque formation at a concentration of 200 uM; format: functional; details: at 200 µM
[5] = system: Nucleic Acid; test: Percent inhibition against DNA polymerase alpha when (dT)n-(rA)12-18 sequence was used as template at 10 uM concentration; format: nucleic-acid assay
Method in brief: as §3

[6] = system: HSV-1; test: Percent inhibition of DNA polymerase activity in HSV-1 cell lines at a concentration of 10 uM; format: cell-based; details: at 10 µM
Method in brief: (§4)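 HSV-1 DNA polymerase was isolated from Vero cells infected with HSV-1 strain C42. It was assayed with [3H]dTTP as labelled substrate and activated calf thymus DNA at 200 μg/mL. Values are averages of duplicate assays, and inhibition under 5% was taken as not significant.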

[7] = system: unidentified influenza virus; test: Inhibitory effect against influenza virus plaque formation at a concentration of 100 uM; format: functional
Method in brief: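 Plaque inhibition of influenza A strain Victoria in MDCK cells. Values are averages of duplicate cell cultures.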

[8] = Percent inhibition against DNA polymerase alpha when activated DNA was used as template at 10 uM concentration
Method in brief: (§5)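 Commercial cellular DNA polymerase α (2.5 units/mL) was run in 100 mM Tris-HCl pH 8.0 with 3 mM MgCl2, 1 mM DTT, 40 μg BSA, 100 μM dATP/dCTP/dGTP, ~10 μM [3H]dTTP and 200 μg/mL activated DNA. Incubation was at 37 °C. Values are duplicate means, and inhibition under 5% was taken as not significant.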

[9] = Percent inhibition against DNA polymerase alpha when activated DNA was used as template at 50 uM concentration
Method in brief: as §5

[10] = system: Avian myeloblastosis virus reverse transcriptase (Avian myeloblastosis virus); test: Percent inhibition against AMV reverse transcriptase when (rC)n-(dG)12-18 sequence was used as template at 50 uM concentration
[11] = system: HSV-1; test: Percent inhibition of DNA polymerase activity in HSV-1 cell lines at a concentration of 50 uM; format: cell-based; details: at 50 µM
Method in brief: as §4

[12] = system: Avian myeloblastosis virus reverse transcriptase (Avian myeloblastosis virus); test: Percent inhibition against AMV reverse transcriptase when (dC)n-(dG)12-18 sequence was used as template at 50 uM concentration
[13] = system: unidentified influenza virus; format: functional; details: at 200 µM
[14] = system: Human alphaherpesvirus 1; test: Percent inhibition of cellular growth against HSV-1 cells at a concentration of 200 uM; format: functional; details: Human alphaherpesvirus 1, HSV-1
Method in brief: as §2

[15] = system: Human alphaherpesvirus 1; test: Inhibitory effect against HSV-1 plaque formation at a concentration of 10 uM; format: functional
Method in brief: (§6)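 HSV-1 strain C42 plaque formation in Vero cells, with compound added to parallel cultures. Values are averages of duplicate cell cultures.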

[16] = system: Human alphaherpesvirus 1; test: Inhibitory effect against HSV-1 plaque formation at a concentration of 50 uM; format: functional
Method in brief: as §6

[17] = system: Human alphaherpesvirus 1; test: Percent reduction in HSV-1 yield at 10 uM concentration; format: functional
Method in brief: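 HSV-1 strain C42 yield from Vero cells, measured by virus titration. Compounds were added to parallel cultures, and values are averages of duplicate cultures. Inhibition below 50% was not considered significant.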

[18] = system: Human alphaherpesvirus 1; test: Percent inhibition of cellular growth against HSV-1 cells at 10 uM concentration; format: functional; details: Human alphaherpesvirus 1, HSV-1
Method in brief: as §2

[19] = system: Human alphaherpesvirus 1; test: Inhibitory effect against HSV-1 plaque formation at a concentration of 100 uM; format: functional
Method in brief: as §6

[20] = system: Human alphaherpesvirus 1; test: Percent inhibition of cellular growth against Vero cells at 100 uM concentration; format: functional; details: Human alphaherpesvirus 1, HSV-1
Method in brief: as §2

[21] = system: Human alphaherpesvirus 1; test: as §1; format: functional; details: Human alphaherpesvirus 1, HSV-1; remark: listed apart in the source
[22] = system: Human alphaherpesvirus 1; test: Inhibitory effect against HSV-1 plaque formation at a concentration of 5 uM; format: functional
Method in brief: as §6

[23] = system: Human alphaherpesvirus 1; test: Inhibitory effect against HSV-1 plaque formation at a concentration of 1 uM; format: functional
Method in brief: as §6

Q: For `Br.CN(C)C(=N)CCNC(=O)c1cc(NC(=O)c2cc(NC(=O)c3cc(NC=O)cn3C)cn2C)cn1C`, which inhibition [1] is on record?
A: 15%

Q: What about the inhibition at 200 µM [2] of the same molecule?
A: 0%

Q: What about the inhibition [3] of the same molecule?
A: 80%

Q: What about the Reduction [4] of the same molecule?
A: <50%

Q: What about the inhibition [5] of the same molecule?
A: 56%

Q: And the inhibition [6]?
A: 44%

Q: And the Reduction [7]?
A: 50%

Q: And the inhibition [8]?
A: 29%

Q: What about the inhibition [9] of the same molecule?
A: 41%

Q: What about the inhibition [10] of the same molecule?
A: < 5%

Q: And the inhibition [11]?
A: 81%

Q: And the inhibition [12]?
A: < 5%

Q: What does the source list for `Br.CCn1cc(NC(=O)c2cc(NC(=O)c3cc(NC=O)cn3CC)cn2CC)cc1C(=O)NCCC(=N)N`?
A: inhibition [1]: 9%; Reduction [13]: <50%; inhibition [3]: 75%; Reduction [4]: <50%; inhibition [5]: 58%; inhibition [6]: 47%; inhibition [8]: 29%; inhibition [9]: 39%; inhibition [10]: < 5%; inhibition [11]: 80%; inhibition [12]: < 5%

Q: For `Br.CCn1cc(NC(=O)c2cc(NC=O)cn2C)cc1C(=O)Nc1cc(C(=O)NCCC(=N)N)n(C)c1`, which inhibition [1] is on record?
A: 8%

Q: What about the Reduction [13] of the same molecule?
A: <50%

Q: What about the inhibition [3] of the same molecule?
A: 64%

Q: What about the inhibition at 200 µM [14] of the same molecule?
A: 10%

Q: What about the Reduction [4] of the same molecule?
A: <50%

Q: What about the inhibition [5] of the same molecule?
A: 31%

Q: And the inhibition [6]?
A: 48%

Q: And the inhibition [8]?
A: 23%

Q: What about the inhibition [9] of the same molecule?
A: 34%

Q: And the inhibition [10]?
A: < 5%

Q: What about the inhibition [11] of the same molecule?
A: 83%

Q: And the inhibition [12]?
A: < 5%

Q: Which inhibition [1] does the source give for `Br.Cn1cc(NC(=O)c2cc(NC(=O)c3cc(NC=O)c[nH]3)cn2C)cc1C(=O)NCCC(=N)N` here?
A: 18%

Q: And the Reduction [13]?
A: 75%

Q: And the inhibition [3]?
A: 82%

Q: And the inhibition [5]?
A: 58%

Q: What about the inhibition [6] of the same molecule?
A: 54%

Q: And the Reduction [15]?
A: 60%

Q: And the inhibition [8]?
A: 31%

Q: What about the inhibition [9] of the same molecule?
A: 45%

Q: And the Reduction [16]?
A: 90%

Q: And the Reduction [17]?
A: 98%

Q: What about the inhibition at 10 µM [18] of the same molecule?
A: 30%

Q: What about the Reduction [19] of the same molecule?
A: >90%

Q: What about the inhibition at 100 µM [20] of the same molecule?
A: 50%

Q: And the inhibition [10]?
A: < 5%

Q: And the inhibition [11]?
A: 89%

Q: What about the inhibition [12] of the same molecule?
A: < 5%

Q: For `Br.Cn1cc(NC(=O)c2cc(NC(=O)c3cc(NC=O)cn3C)cn2C)cc1C(=O)NCCC(=N)N`, which inhibition [3] is on record?
A: 82%

Q: And the Reduction [4]?
A: 55%

Q: What about the inhibition [5] of the same molecule?
A: 58%

Q: What about the inhibition [6] of the same molecule?
A: 49%

Q: What about the Reduction [7] of the same molecule?
A: >50%

Q: What about the inhibition [8] of the same molecule?
A: 31%

Q: What about the inhibition [9] of the same molecule?
A: 40%

Q: What about the Reduction [17] of the same molecule?
A: 27%

Q: What about the inhibition [11] of the same molecule?
A: 83%

Q: For `Br.Cn1cc(NC(=O)c2cc(NC(=O)c3cc(NC(=O)c4cc(NC(=O)c5cc(NC=O)cn5C)cn4C)cn3C)cn2C)cc1C(=O)NCCC(=N)N`, which inhibition [1] is on record?
A: 39%

Q: And the inhibition at 200 µM [2]?
A: 10%

Q: And the Reduction [13]?
A: 65%

Q: And the inhibition [3]?
A: 56%

Q: And the Reduction [4]?
A: <50%

Q: And the inhibition [5]?
A: 20%

Q: And the inhibition [6]?
A: 56%

Q: What about the inhibition [8] of the same molecule?
A: 17%

Q: What about the inhibition [9] of the same molecule?
A: 50%

Q: And the inhibition [10]?
A: < 5%

Q: What about the inhibition [11] of the same molecule?
A: 91%

Q: What about the inhibition [12] of the same molecule?
A: < 5%

Q: What does the source list for `Br.CCn1cc(NC=O)cc1C(=O)Nc1cc(C(=O)Nc2cc(C(=O)NCCC(=N)N)n(C)c2)n(C)c1`?
A: inhibition [1]: 11%; inhibition at 200 µM [2]: 50%; Reduction [13]: <50%; inhibition [3]: 85%; Reduction [4]: 50%; inhibition [5]: 60%; inhibition [6]: 48%; inhibition [8]: 29%; inhibition [9]: 42%; inhibition [10]: < 5%; inhibition [11]: 83%; inhibition [12]: < 5%

Q: With `Br.CCn1cc(NC(=O)c2cc(NC(=O)c3cc(NC=O)cn3C)cn2C)cc1C(=O)NCCC(=N)N` as the molecule, how does the inhibition [1] read?
A: 11%

Q: What about the Reduction [13] of the same molecule?
A: <50%

Q: And the inhibition [3]?
A: 73%

Q: And the Reduction [4]?
A: <50%

Q: What about the inhibition [5] of the same molecule?
A: 40%

Q: What about the inhibition [6] of the same molecule?
A: 52%

Q: What about the inhibition [8] of the same molecule?
A: 26%

Q: And the inhibition [9]?
A: 35%

Q: And the inhibition [10]?
A: < 5%

Q: And the inhibition [11]?
A: 83%

Q: And the inhibition at 200 µM [21]?
A: 10%

Q: And the inhibition [12]?
A: < 5%

Q: Which inhibition [1] does the source give for `Br.CNC(=N)CCNC(=O)c1cc(NC(=O)c2cc(NC(=O)c3cc(NC=O)cn3C)cn2C)cn1C` here?
A: 12%

Q: What about the inhibition [3] of the same molecule?
A: 76%

Q: What about the Reduction [4] of the same molecule?
A: <50%

Q: What about the inhibition [5] of the same molecule?
A: 50%

Q: And the inhibition [6]?
A: 45%

Q: What about the Reduction [7] of the same molecule?
A: <50%

Q: And the inhibition [8]?
A: 27%

Q: What about the inhibition [9] of the same molecule?
A: 38%

Q: And the inhibition [10]?
A: < 5%

Q: And the inhibition [11]?
A: 76%

Q: What about the inhibition [12] of the same molecule?
A: < 5%

Q: For `Br.Cn1cc(NC(=O)c2cc(NC(=O)c3cc(NC=O)cn3C)c[nH]2)cc1C(=O)NCCC(=N)N`, which inhibition [1] is on record?
A: 13%

Q: And the Reduction [13]?
A: <50%

Q: And the inhibition [3]?
A: 80%

Q: And the inhibition [5]?
A: 55%

Q: And the inhibition [6]?
A: 55%

Q: What about the Reduction [15] of the same molecule?
A: <50%

Q: What about the inhibition [8] of the same molecule?
A: 29%

Q: And the inhibition [9]?
A: 41%

Q: What about the Reduction [16] of the same molecule?
A: 90%

Q: And the Reduction [17]?
A: 92%

Q: And the inhibition at 10 µM [18]?
A: 25%

Q: What about the inhibition [10] of the same molecule?
A: < 5%

Q: And the inhibition [11]?
A: 88%

Q: What about the inhibition [12] of the same molecule?
A: < 5%

Q: With `Br.Cn1cc(NC=O)cc1C(=O)Nc1cc(C(=O)Nc2c[nH]c(C(=O)NCCC(=N)N)c2)n(C)c1` as the molecule, how does the inhibition [1] read?
A: 17%

Q: And the inhibition [3]?
A: 75%

Q: And the inhibition [5]?
A: 45%

Q: What about the inhibition [6] of the same molecule?
A: 57%

Q: And the Reduction [22]?
A: 85%

Q: And the Reduction [7]?
A: <50%

Q: What about the Reduction [15] of the same molecule?
A: >90%

Q: And the inhibition [8]?
A: 27%

Q: And the Reduction [23]?
A: <50%

Q: And the inhibition [9]?
A: 37%

Q: What about the Reduction [17] of the same molecule?
A: 99%

Q: What about the inhibition at 10 µM [18] of the same molecule?
A: 60%

Q: What about the inhibition [10] of the same molecule?
A: < 5%

Q: What about the inhibition [11] of the same molecule?
A: 83%

Q: And the inhibition [12]?
A: < 5%

From ChEMBL document CHEMBL1122245, “Synthesis and antiviral activity of distamycin A analogues: substitutions on the different pyrrole nitrogens and in the amidine function” (1983)
